From ChEMBL document CHEMBL1629440, “Synthesis and pharmacological properties of novel hydrophilic 5-HT4 receptor antagonists” (Bioorg Med Chem, 2010)

Key:
[1] = target: T1, 5-hydroxytryptamine receptor 4 (Homo sapiens, UniProt Q13639); test: Antagonistic activity at human 5HT4 receptor expressed in HEK293 cells assessed as inhibition of 5-HT stimulated ADCY activity after 20 mins; format: functional, cell-based
Summary of the method: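 Membranes from HEK293 cells stably expressing human 5-HT4(b) at low level (400 fmol/mg). Adenylyl cyclase activity was stimulated by 1 µM 5-HT with 21 antagonist concentrations, 0.1 mM [α-32P]ATP, 4 mM MgCl2, 1 mM IBMX, GTP and ATP-regenerating system, 32 °C, 20 min. [32P]cAMP was isolated on Dowex/alumina columns. IC50 was fitted by non-linear regression and Kb calculated using 5-HT EC50.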

[2] = target: T1, 5-hydroxytryptamine receptor 4; test: Displacement of [3H]GR113808 from human 5HT4 receptor expressed in HEK293 cells by liquid scintillation counting; format: cell-based
Summary of the method: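 Membranes from HEK293 line stably expressing human 5-HT4(b) at high level (5000 fmol/mg). Incubated with 0.3 nM [3H]GR113808 and 21 competitor concentrations in Tris-HCl pH 7.5, EDTA, EGTA, 2 mM MgCl2, ascorbate, 0.1% BSA, 100 µM GTP, room temperature 1 h. Filtered onto PEI-soaked filters, washed, scintillation counted. Ki derived from IC50 via Ki = IC50/(1+L/Kd).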

[3] = Lipophilicity, log D of the compound in octanol buffer at pH 7.4; format: physicochemical
Summary of the method: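 Distribution between octanol and aqueous buffer at pH 7.4. Both phases were diluted and ligand concentration in each measured by HPLC. Not determined where micelles formed.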

[4] = Half life in bovine plasma by HPLC; format: ADME, Bos taurus; conditions: cattle
Summary of the method: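 Ester incubated at 40 µM initial concentration in bovine plasma at 37 °C for up to 10 h. Aliquots were removed at intervals and H3PO4 added to release protein-bound drug. Parent ester and free-acid degradation product were quantified by HPLC, and half-life was calculated.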

[5] = target: T1, 5-hydroxytryptamine receptor 4; test: Antagonistic activity at human 5HT4 receptor expressed in HEK293 cells; format: functional, cell-based
[6] = target: 5-hydroxytryptamine receptor 1A (Homo sapiens, UniProt P08908); test: Binding affinity to 5HT1A receptor
5-hydroxytryptamine receptor 1A, sequence (P08908 whole entry): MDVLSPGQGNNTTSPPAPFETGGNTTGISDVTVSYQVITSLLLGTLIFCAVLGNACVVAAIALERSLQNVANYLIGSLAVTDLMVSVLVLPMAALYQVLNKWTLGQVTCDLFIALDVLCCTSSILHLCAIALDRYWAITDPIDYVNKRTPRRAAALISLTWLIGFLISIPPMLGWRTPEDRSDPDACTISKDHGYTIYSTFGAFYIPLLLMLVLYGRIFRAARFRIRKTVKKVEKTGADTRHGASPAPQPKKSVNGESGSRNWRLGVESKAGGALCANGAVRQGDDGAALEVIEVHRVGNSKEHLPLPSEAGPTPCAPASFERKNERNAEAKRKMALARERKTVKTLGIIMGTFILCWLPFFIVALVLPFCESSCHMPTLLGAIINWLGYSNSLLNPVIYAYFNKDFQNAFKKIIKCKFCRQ

[7] = target: 5-hydroxytryptamine receptor 1B (Homo sapiens, UniProt P28222); test: Binding affinity to 5HT1B receptor
[8] = target: 5-hydroxytryptamine receptor 1D (Homo sapiens, UniProt P28221); test: Binding affinity to 5HT1D receptor
[9] = target: 5-hydroxytryptamine receptor 1E (Homo sapiens, UniProt P28566); test: Binding affinity to 5HT1E receptor
[10] = target: 5-hydroxytryptamine receptor 2A (Homo sapiens, UniProt P28223); test: Binding affinity to 5HT2A receptor
[11] = target: 5-hydroxytryptamine receptor 2B (Homo sapiens, UniProt P41595); test: Binding affinity to 5HT2B receptor
[12] = target: 5-hydroxytryptamine receptor 2C (Homo sapiens, UniProt P28335); test: Binding affinity to 5HT2C receptor
[13] = target: 5-hydroxytryptamine receptor 3A (Homo sapiens, UniProt P46098); test: Binding affinity to 5HT3 receptor
5-hydroxytryptamine receptor 3A, sequence (P46098 whole entry): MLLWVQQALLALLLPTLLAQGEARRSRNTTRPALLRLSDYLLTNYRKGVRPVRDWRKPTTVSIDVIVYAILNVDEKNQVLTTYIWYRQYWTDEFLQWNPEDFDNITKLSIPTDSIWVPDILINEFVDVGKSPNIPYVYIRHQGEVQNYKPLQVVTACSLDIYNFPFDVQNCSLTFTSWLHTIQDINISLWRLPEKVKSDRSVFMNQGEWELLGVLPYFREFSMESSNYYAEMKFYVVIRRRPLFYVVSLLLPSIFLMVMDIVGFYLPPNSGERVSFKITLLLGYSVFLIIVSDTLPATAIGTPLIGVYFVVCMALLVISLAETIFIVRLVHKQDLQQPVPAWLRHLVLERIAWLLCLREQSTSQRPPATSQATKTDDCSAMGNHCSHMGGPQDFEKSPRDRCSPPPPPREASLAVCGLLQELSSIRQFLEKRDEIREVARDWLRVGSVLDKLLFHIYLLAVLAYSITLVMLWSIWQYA

[14] = target: 5-hydroxytryptamine receptor 5A (Homo sapiens, UniProt P47898); test: Binding affinity to 5HT5A receptor
[15] = target: 5-hydroxytryptamine receptor 6 (Homo sapiens, UniProt P50406); test: Binding affinity to 5HT6 receptor
[16] = target: 5-hydroxytryptamine receptor 7 (Homo sapiens, UniProt P34969); test: Binding affinity to 5HT7 receptor
[17] = target: Alpha-1A adrenergic receptor (Homo sapiens, UniProt P35348); test: Binding affinity to alpha1A adrenergic receptor
[18] = target: Alpha-1B adrenergic receptor (Homo sapiens, UniProt P35368); test: Binding affinity to Alpha-1B adrenergic receptor
[19] = target: Alpha-1D adrenergic receptor (Homo sapiens, UniProt P25100); test: Binding affinity to Alpha-1D adrenergic receptor
[20] = target: Alpha-2A adrenergic receptor (Homo sapiens, UniProt P08913); test: Binding affinity to alpha2A adrenergic receptor
[21] = target: Alpha-2B adrenergic receptor (Homo sapiens, UniProt P18089); test: Binding affinity to alpha2B adrenergic receptor
Alpha-2B adrenergic receptor, sequence (P18089 whole entry): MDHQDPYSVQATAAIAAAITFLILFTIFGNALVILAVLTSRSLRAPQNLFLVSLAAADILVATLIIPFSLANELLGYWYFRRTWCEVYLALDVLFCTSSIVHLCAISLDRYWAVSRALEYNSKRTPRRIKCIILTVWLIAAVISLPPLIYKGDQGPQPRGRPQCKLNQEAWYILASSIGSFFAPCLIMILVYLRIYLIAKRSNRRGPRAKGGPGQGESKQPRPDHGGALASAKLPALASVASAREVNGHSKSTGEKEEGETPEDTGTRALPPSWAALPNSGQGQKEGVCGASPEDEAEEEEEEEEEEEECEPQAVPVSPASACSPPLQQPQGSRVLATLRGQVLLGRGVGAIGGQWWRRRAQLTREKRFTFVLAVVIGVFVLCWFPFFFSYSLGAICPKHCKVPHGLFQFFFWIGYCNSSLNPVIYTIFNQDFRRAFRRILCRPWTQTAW

[22] = target: Alpha-2C adrenergic receptor (Homo sapiens, UniProt P18825); test: Binding affinity to Alpha-2C adrenergic receptor
[23] = target: Beta-1 adrenergic receptor (Homo sapiens, UniProt P08588); test: Binding affinity to beta1 adrenergic receptor
[24] = target: Beta-2 adrenergic receptor (Homo sapiens, UniProt P07550); test: Binding affinity to beta2 adrenergic receptor
Beta-2 adrenergic receptor, sequence (P07550 whole entry): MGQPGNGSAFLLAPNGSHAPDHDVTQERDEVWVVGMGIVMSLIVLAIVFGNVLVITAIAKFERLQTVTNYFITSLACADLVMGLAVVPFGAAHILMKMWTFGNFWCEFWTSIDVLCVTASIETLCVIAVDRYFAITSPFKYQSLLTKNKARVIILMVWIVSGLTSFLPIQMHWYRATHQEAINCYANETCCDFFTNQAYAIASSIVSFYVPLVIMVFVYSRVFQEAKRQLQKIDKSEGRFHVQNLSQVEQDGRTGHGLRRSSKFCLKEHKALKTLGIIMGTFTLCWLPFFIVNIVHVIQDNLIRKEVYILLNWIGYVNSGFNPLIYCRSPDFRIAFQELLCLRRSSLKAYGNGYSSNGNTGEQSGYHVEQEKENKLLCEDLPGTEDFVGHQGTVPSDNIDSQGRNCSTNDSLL

[25] = target: Beta-3 adrenergic receptor (Homo sapiens, UniProt P13945); test: Binding affinity to beta3 adrenergic receptor
Beta-3 adrenergic receptor, sequence (P13945 whole entry): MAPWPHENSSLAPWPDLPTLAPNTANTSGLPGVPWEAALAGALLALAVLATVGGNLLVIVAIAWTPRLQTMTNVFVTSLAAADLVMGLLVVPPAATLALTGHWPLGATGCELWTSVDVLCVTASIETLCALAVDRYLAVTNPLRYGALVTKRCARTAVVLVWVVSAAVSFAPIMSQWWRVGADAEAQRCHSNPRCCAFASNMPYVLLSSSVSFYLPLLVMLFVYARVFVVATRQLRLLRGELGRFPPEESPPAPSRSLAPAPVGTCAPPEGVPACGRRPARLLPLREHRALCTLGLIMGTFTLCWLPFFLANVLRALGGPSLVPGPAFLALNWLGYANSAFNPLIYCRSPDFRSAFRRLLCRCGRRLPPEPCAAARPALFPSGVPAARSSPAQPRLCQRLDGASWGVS

[26] = target: D(1A) dopamine receptor (Homo sapiens, UniProt P21728); test: Binding affinity to dopamine receptor D1
[27] = target: D(2) dopamine receptor (Homo sapiens, UniProt P14416); test: Binding affinity to dopamine receptor D2
[28] = target: D(3) dopamine receptor (Homo sapiens, UniProt P35462); test: Binding affinity to dopamine receptor D3
D(3) dopamine receptor, sequence (P35462 whole entry): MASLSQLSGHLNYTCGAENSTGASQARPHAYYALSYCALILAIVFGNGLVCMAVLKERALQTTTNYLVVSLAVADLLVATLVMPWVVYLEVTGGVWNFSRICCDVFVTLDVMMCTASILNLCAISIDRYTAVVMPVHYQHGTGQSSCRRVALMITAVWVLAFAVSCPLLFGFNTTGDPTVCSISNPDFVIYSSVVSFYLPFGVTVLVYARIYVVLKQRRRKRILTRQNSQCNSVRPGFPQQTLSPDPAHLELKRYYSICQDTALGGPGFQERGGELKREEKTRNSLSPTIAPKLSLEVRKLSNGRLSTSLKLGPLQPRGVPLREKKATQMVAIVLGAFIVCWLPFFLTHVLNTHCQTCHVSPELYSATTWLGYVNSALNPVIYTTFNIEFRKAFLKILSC

[29] = target: D(4) dopamine receptor (Homo sapiens, UniProt P21917); test: Binding affinity to dopamine receptor D4
[30] = target: D(1B) dopamine receptor (Homo sapiens, UniProt P21918); test: Binding affinity to dopamine receptor D5
[31] = target: Histamine H1 receptor (Homo sapiens, UniProt P35367); test: Binding affinity to Histamine receptor H1
[32] = target: Histamine H2 receptor (Homo sapiens, UniProt P25021); test: Binding affinity to Histamine receptor H2
[33] = target: Histamine H3 receptor (Homo sapiens, UniProt Q9Y5N1); test: Binding affinity to Histamine receptor H3
[34] = target: Histamine H4 receptor (Homo sapiens, UniProt Q9H3N8); test: Binding affinity to Histamine receptor H4
[35] = target: Muscarinic acetylcholine receptor M1 (Homo sapiens, UniProt P11229); test: Binding affinity to muscarinic acetylcholine receptor M1
[36] = target: Muscarinic acetylcholine receptor M2 (Homo sapiens, UniProt P08172); test: Binding affinity to muscarinic acetylcholine receptor M2
Muscarinic acetylcholine receptor M2, sequence (P08172 whole entry): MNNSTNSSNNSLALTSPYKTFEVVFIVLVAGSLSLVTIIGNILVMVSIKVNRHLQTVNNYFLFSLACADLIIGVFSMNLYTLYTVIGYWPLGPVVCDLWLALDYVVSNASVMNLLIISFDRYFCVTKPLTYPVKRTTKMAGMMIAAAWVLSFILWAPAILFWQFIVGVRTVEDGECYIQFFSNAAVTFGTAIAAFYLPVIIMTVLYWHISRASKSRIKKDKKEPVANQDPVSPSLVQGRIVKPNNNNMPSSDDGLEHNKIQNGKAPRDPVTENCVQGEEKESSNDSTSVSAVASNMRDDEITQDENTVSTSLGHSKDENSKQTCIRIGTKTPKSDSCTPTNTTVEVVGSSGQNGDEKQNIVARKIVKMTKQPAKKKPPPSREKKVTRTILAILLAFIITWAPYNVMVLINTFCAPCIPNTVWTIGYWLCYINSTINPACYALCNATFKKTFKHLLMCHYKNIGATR

[37] = target: Muscarinic acetylcholine receptor M3 (Homo sapiens, UniProt P20309); test: Binding affinity to muscarinic acetylcholine receptor M3
[38] = target: Muscarinic acetylcholine receptor M4 (Homo sapiens, UniProt P08173); test: Binding affinity to muscarinic acetylcholine receptor M4
Muscarinic acetylcholine receptor M4, sequence (P08173 whole entry): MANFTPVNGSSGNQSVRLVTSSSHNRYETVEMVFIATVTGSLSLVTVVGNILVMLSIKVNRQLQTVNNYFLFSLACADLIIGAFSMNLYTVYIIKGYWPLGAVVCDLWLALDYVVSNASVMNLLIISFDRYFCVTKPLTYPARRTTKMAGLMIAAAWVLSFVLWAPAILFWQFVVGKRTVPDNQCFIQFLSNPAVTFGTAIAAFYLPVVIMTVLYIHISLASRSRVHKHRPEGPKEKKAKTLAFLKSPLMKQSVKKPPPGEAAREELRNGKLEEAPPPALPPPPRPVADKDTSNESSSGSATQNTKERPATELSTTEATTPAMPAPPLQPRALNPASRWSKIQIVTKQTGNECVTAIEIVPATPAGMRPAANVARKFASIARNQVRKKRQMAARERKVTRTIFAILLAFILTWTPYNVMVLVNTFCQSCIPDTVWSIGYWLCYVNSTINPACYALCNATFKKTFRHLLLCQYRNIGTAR

[39] = target: Muscarinic acetylcholine receptor M5 (Homo sapiens, UniProt P08912); test: Binding affinity to muscarinic acetylcholine receptor M5
[40] = target: Delta-type opioid receptor (Homo sapiens, UniProt P41143); test: Binding affinity to opioid receptor DOR
[41] = target: Kappa-type opioid receptor (Homo sapiens, UniProt P41145); test: Binding affinity to opioid receptor KOR
Kappa-type opioid receptor, sequence (P41145 whole entry): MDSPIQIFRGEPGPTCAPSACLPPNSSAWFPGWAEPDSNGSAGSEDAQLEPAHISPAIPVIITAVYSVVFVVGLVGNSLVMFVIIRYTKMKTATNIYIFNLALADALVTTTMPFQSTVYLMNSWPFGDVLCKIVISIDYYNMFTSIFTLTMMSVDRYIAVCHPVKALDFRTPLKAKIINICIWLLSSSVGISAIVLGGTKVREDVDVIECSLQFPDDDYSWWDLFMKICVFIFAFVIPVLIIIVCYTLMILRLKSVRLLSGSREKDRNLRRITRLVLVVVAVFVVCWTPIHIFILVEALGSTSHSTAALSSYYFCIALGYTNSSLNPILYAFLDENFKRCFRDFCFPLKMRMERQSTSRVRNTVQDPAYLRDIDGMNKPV

[42] = target: Mu-type opioid receptor (Homo sapiens, UniProt P35372); test: Binding affinity to opioid receptor MOR
[43] = Binding affinity to opioid receptor Sigma2
[44] = Binding affinity to GABA receptor BDZ-site
[45] = Binding affinity to GABA-A receptor muscimol site
[46] = target: Sodium-dependent dopamine transporter (Homo sapiens, UniProt Q01959); test: Binding affinity to DAT
[47] = target: Sodium-dependent serotonin transporter (Homo sapiens, UniProt P31645); test: Binding affinity to SERT
Sodium-dependent serotonin transporter, sequence (P31645 whole entry): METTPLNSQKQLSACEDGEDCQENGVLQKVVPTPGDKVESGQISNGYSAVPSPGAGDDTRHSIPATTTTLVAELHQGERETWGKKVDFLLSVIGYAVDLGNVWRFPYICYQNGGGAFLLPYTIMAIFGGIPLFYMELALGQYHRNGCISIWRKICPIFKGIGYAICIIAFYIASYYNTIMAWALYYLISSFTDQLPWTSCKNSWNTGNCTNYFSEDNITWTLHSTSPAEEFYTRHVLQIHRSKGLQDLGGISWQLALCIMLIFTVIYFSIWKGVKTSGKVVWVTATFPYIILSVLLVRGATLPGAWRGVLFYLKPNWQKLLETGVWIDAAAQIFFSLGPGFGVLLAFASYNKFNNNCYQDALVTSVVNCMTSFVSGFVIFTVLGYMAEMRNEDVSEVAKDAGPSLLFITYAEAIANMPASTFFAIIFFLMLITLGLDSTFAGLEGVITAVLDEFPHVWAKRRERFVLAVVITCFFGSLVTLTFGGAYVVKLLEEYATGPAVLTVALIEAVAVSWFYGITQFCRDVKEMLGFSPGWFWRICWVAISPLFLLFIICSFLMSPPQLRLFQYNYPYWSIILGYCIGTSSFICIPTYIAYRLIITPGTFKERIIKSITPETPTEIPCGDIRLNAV

T1 sequence (Q13639 whole entry): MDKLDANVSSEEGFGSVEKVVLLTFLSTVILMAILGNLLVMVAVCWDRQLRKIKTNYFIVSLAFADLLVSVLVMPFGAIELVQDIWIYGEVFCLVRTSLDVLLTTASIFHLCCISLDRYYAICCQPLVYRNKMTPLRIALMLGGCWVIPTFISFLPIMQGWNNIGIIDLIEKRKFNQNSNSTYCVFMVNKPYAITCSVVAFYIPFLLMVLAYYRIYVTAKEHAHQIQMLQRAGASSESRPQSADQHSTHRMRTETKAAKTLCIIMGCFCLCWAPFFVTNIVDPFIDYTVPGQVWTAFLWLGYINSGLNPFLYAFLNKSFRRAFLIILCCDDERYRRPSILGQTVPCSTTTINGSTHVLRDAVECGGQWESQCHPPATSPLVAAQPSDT

Structure (SMILES): O=C(O)CCN1CCC(CNC(=O)c2c3n(c4ccccc24)CCCO3)CC1
- pKb [1]: 8.08
- Ki [2]: 1.12 nM
- logD [3]: -1.3

Structure (SMILES): O=C(CCCCCN1CCC(CNC(=O)c2c3n(c4ccccc24)CCCO3)CC1)OCc1ccccc1
- pKb [1]: 10.2
- Ki [2]: 0.141 nM

Structure (SMILES): O=C(O)c1ccc(CN2CCC(CNC(=O)c3c4n(c5ccccc35)CCCO4)CC2)cc1
- pKb [1]: 7.25
- Ki [2]: 5.01 nM

Structure (SMILES): COC(=O)CCCCCCCCCN1CCC(CNC(=O)c2c3n(c4ccccc24)CCCO3)CC1
- pKb [1]: 9.33
- Ki [2]: 0.195 nM

Structure (SMILES): CCCCN1CCC(CNC(=O)c2c3n(c4ccccc24)CCCO3)CC1 [PIBOSEROD]
- pKb [1]: 9.26
- Ki [2]: 0.0525 nM
- logD [3]: 2.2

Structure (SMILES): O=C(CCCN1CCC(CNC(=O)c2c3n(c4ccccc24)CCCO3)CC1)OCc1ccccc1
- pKb [1]: 9.85
- Ki [2]: 0.0427 nM
- half-life [4]: 20 min

Structure (SMILES): COC(=O)CCCCCCCCCCCN1CCC(CNC(=O)c2c3n(c4ccccc24)CCCO3)CC1
- pKb [1]: 9.89
- Ki [2]: 0.339 nM

Structure (SMILES): CC(C)(C)C(=O)OCOC(=O)CCCCCN1CCC(CNC(=O)c2c3n(c4ccccc24)CCCO3)CC1
- pKb [1]: 9.83
- Ki [2]: 0.0646 nM

Structure (SMILES): CCOC(=O)CCCN1CCC(CNC(=O)c2c3n(c4ccccc24)CCCO3)CC1
- pKb [1]: 9.43
- Ki [2]: 0.102 nM
- half-life [4]: 30 min

Structure (SMILES): Cn1cc(C(=O)OCC2CCN(CCNS(C)(=O)=O)CC2)c2ccccc21
- pKb [1]: 9.24
- Ki [5]: 0.0741 nM

Structure (SMILES): CC(C)(C)OC(=O)CN1CCC(CNC(=O)c2c3n(c4ccccc24)CCCO3)CC1
- pKb [1]: 9.01
- Ki [2]: 0.759 nM

Structure (SMILES): O=C(O)CCCN1CCC(CNC(=O)c2c3n(c4ccccc24)CCCO3)CC1
- pKb [1]: 7.96
- Ki [2]: 2 nM
- logD [3]: -1.2

Structure (SMILES): CC(C)(C)C(=O)OCOC(=O)c1ccc(CN2CCC(CNC(=O)c3c4n(c5ccccc35)CCCO4)CC2)cc1
- pKb [1]: 9.07
- Ki [2]: 0.339 nM
- logD [3]: 2.3

Structure (SMILES): CCOC(=O)CCCN1CCC(CNC(=O)c2c[nH]c3ccccc23)CC1
- pKb [1]: 5.84
- Ki [5]: 107 nM

Structure (SMILES): O=C(O)CCCN1CCC(CNC(=O)c2c[nH]c3ccccc23)CC1
- pKb [1]: 4.62
- Ki [5]: 3630 nM

Structure (SMILES): O=C(O)CN1CCC(CNC(=O)c2c3n(c4ccccc24)CCCO3)CC1
- pKb [1]: 7.91
- Ki [2]: 2.82 nM
- logD [3]: -1.1

Structure (SMILES): O=C(O)CCCCN1CCC(CNC(=O)c2c3n(c4ccccc24)CCCO3)CC1
- pKb [1]: 8.1
- Ki [2]: 2.04 nM
- logD [3]: -1.3

Structure (SMILES): O=C(O)CCCN1CCC(COC(=O)c2c[nH]c3ccccc23)CC1
- pKb [1]: 8.16
- Ki [5]: 0.813 nM

Structure (SMILES): CC(C)(C)OC(=O)CCCN1CCC(CNC(=O)c2c3n(c4ccccc24)CCCO3)CC1
- pKb [1]: 9.47
- Ki [2]: 0.234 nM

Structure (SMILES): O=C(O)CCCCCN1CCC(CNC(=O)c2c3n(c4ccccc24)CCCO3)CC1
- pKb [1]: 7.94
- Ki [2]: 1.55 nM
- logD [3]: -1.3
- Ki [6]: > 10000 nM
- Ki [7]: > 10000 nM
- Ki [8]: > 10000 nM
- Ki [9]: > 10000 nM
- Ki [10]: > 10000 nM
- Ki [11]: > 10000 nM
- Ki [12]: > 10000 nM
- Ki [13]: > 10000 nM
- Ki [14]: > 10000 nM
- Ki [15]: > 10000 nM
- Ki [16]: > 10000 nM
- Ki [17]: > 10000 nM
- Ki [18]: > 10000 nM
- Ki [19]: > 10000 nM
- Ki [20]: > 10000 nM
- Ki [21]: > 10000 nM
- Ki [22]: > 10000 nM
- Ki [23]: > 10000 nM
- Ki [24]: > 10000 nM
- Ki [25]: > 10000 nM
- Ki [26]: > 10000 nM
- Ki [27]: > 10000 nM
- Ki [28]: > 10000 nM
- Ki [29]: > 10000 nM
- Ki [30]: > 10000 nM
- Ki [31]: > 10000 nM
- Ki [32]: > 10000 nM
- Ki [33]: > 10000 nM
- Ki [34]: > 10000 nM
- Ki [35]: > 10000 nM
- Ki [36]: > 10000 nM
- Ki [37]: > 10000 nM
- Ki [38]: > 10000 nM
- Ki [39]: > 10000 nM
- Ki [40]: > 10000 nM
- Ki [41]: > 10000 nM
- Ki [42]: > 10000 nM
- pKi [43]: < 5
- pKi [44]: < 5
- pKi [45]: < 5
- Ki [46]: > 10000 nM
- Ki [47]: > 10000 nM

Structure (SMILES): O=C(O)CCCCCCCCCCCN1CCC(CNC(=O)c2c3n(c4ccccc24)CCCO3)CC1
- pKb [1]: 8.97
- Ki [2]: 2.45 nM

Structure (SMILES): CC(C)(C)OC(=O)CCCCCN1CCC(CNC(=O)c2c3n(c4ccccc24)CCCO3)CC1
- pKb [1]: 9.89
- Ki [2]: 0.0537 nM

Structure (SMILES): CCOP(=O)(CCN1CCC(CNC(=O)c2c3n(c4ccccc24)CCCO3)CC1)OCC
- pKb [1]: 8.64
- Ki [2]: 1.26 nM

Structure (SMILES): O=C(CCCCN1CCC(CNC(=O)c2c3n(c4ccccc24)CCCO3)CC1)OCc1ccccc1
- pKb [1]: 10.2
- Ki [2]: 0.00145 nM
